Source: publication PMC10422018 (Molecular Therapy, 2023)

Experiments:
3T3-L1 adipocytes [1] = assay: Glycerol release from 3T3-L1 adipocytes treated with C26 CM; type: cell-based, mouse; details: 24 h
[2] = Stability of the peptides in solution; type: physicochemical; details: peptide in solution
3T3-L1 adipocytes [3] = assay: LPS-induced glycerol release from 3T3-L1 adipocytes; type: cell-based, mouse; details: 0.5 µM or 5 µM, 1µg/ml LPS, 24 h
Procedure, shortened: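 3T3-L1 preadipocytes were differentiated with 1 μg/mL insulin, 0.25 μM dexamethasone and 0.5 mM IBMX, then used 8–12 days post-differentiation. Glycerol was measured with a glycerol kit, either directly in culture medium or in Krebs-Ringer buffer (3% BSA, 5 mM glucose) collected over 2 h after a 1 h preincubation. Experiments were repeated at least 2–3 times, each with n ≥3 technical replicates.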

NC(=O)c1ncn([C@@H]2O[C@H](COP(=O)(O)O)[C@@H](O)[C@H]2O)c1N [AICAR, 5-aminoimidazole-4-carboxamide ribonucleotide]
C26 CM-induced glycerol release (3T3-L1 adipocytes [1]; indicated concentrations of AICAR): reduced C26 CM-induced glycerol release at higher doses

C#CC[C@H](NC(=O)[C@H](CCCCN)NC(=O)[C@H](CCCCN)NC(=O)[C@H](Cc1c[nH]c2ccccc12)NC(=O)[C@H](CCCCN)NC(=O)[C@H](CCSC)NC(=O)[C@H](CCCNC(=N)N)NC(=O)[C@H](CCCNC(=N)N)NC(=O)[C@H](CC(N)=O)NC(=O)[C@H](CCC(N)=O)NC(=O)[C@H](Cc1ccccc1)NC(=O)[C@H](Cc1c[nH]c2ccccc12)NC(=O)[C@@H](NC(=O)[C@H](CCCCN)NC(=O)[C@@H](NC(=O)[C@H](CCC(N)=O)NC(=O)[C@@H](N)CCCNC(=N)N)[C@@H](C)CC)[C@@H](C)CC)C(=O)N[C@@H](CC(N)=O)C(=O)N[C@@H](Cc1c[nH]cn1)C(=O)N[C@H](C(=O)N[C@@H](CCSC)C(=O)N[C@@H](CC(C)C)C(=O)N[C@@H](CC(N)=O)C(=O)N[C@@H](Cc1c[nH]cn1)C(=O)N[C@@H](CC(C)C)C(=O)N[C@@H](Cc1ccc(O)cc1)C(=O)N[C@@H](C)C(=O)N[C@@H](CC(C)C)C(=O)N[C@@H](CO)C(=O)N[C@H](C(=O)N[C@@H](CCCCN)C(=O)N[C@@H](CC(=O)O)C(=O)NCC(=O)N[C@H](C(N)=O)C(C)C)[C@@H](C)CC)C(C)C [Pen-X-ACIP]
Degradation products in mass spectrometry [2]: No degradation products were detected

MK8722
C26 CM-induced lipolysis (glycerol release) (3T3-L1 adipocytes [1]; 0.5 µM or 5 µM): reduced C26 CM-induced lipolysis dose dependently | LPS-induced glycerol release (3T3-L1 adipocytes [3]): inhibited
